In ChEMBL document CHEMBL4765352, “Discovery of AdipoRon analogues as novel AMPK activators without inhibiting mitochondrial complex I” (Eur J Med Chem, 2020):
Calls of active or inactive are those of the source. The rule behind the calls is not given here.

Columns and labels:
C2C12 [1] = assay: Activation of AMPK in mouse C2C12 cells assessed as increase in AMPK phosphorylation at Thr172 residue at 10 uM measured after 2 hrs by Western blot analysis; assay type: cell-based; details: filed as activator
Procedure, shortened: (§1)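 C2C12 myoblasts differentiated in DMEM with 2% horse serum for 5-7 days until myotubes formed. Treated for 2 h, either at 10 μM or across a concentration range, or at 10 μM over a time course. RIPA lysates (~30 µg protein) blotted for p-AMPK/AMPK and p-ACC/ACC, detected by ECL. The p-AMPK/AMPK ratio is expressed as fold of the DMSO vehicle.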

C2C12 [2] = assay: Activation of AMPK in mouse C2C12 cells assessed as increase in ACC phosphorylation measured after 2 hrs by Western blotting analysis; assay type: cell-based; details: filed as activator, dose 0.1-20 µM; procedure, shortened: as §1
HepG2 [3] = assay: Activation of AMPK in human HepG2 cells assessed as increase in AMPK phosphorylation at 1 to 20 uM measured after 2 to 12 hrs by Western blotting analysis; assay type: cell-based; details: filed as activator, dose 1-20 µM, time 2-12 hrs
Procedure, shortened: (§2)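 HepG2 and HuH-7 cells in medium with 10% FBS and penicillin/streptomycin at 37 °C, 5% CO₂. Treated with a range of concentrations for 2 h, or with 10 μM over a time course. Cells lysed in RIPA buffer with protease/phosphatase inhibitors; ~30 µg protein per lane blotted for p-AMPK, AMPK, p-ACC, ACC, with GAPDH or β-actin as loading control. Detected by ECL.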

HepG2 [4] = assay: Activation of AMPK in human HepG2 cells assessed as increase in ACC phosphorylation at 1 to 20 uM measured after 2 to 12 hrs by Western blotting analysis; assay type: cell-based; details: filed as activator, dose 1-20 µM, time 2-12 hrs; procedure, shortened: as §2
Huh-7 = assay: Activation of AMPK in human HuH-7 cells assessed as increase in AMPK phosphorylation at 1 to 20 uM measured after 2 to 12 hrs by Western blotting analysis; assay type: cell-based; details: filed as activator, dose 1-20 µM, time 2-12 hrs; procedure, shortened: as §2
[5] = Inhibition of bovine heart mitochondrial complex 1 at 5 to 20 uM measured every minute for 2 hrs by microplate reader based assay; assay type: tissue-based, Bos taurus; details: cattle, dose 5-20 µM
Procedure, shortened: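 Bovine heart mitochondria in detergent were captured on a complex I antibody-coated plate for 2 h at room temperature. Phospholipids were added, then complex I solution with compound, rotenone control or DMSO. NADH oxidation was followed as the fall in A340, read every minute for at least 2 h at 30 °C.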

[6] = Inhibition of mitochondrial complex 1 in human HepG2 cells assessed as increase in AMP/ATP ratio at 10 uM; assay type: cell-based; details: hepg2, 10 µM
Procedure, shortened: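 HepG2 cells treated with 10 μM or 0.5 μM compound, or DMSO. Cellular ADP:ATP and AMP:ATP ratios were measured. Three replicates, given as mean ± SD and compared by Student's t test.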

C2C12 [7] = assay: Activation of AMPK in mouse C2C12 cells with SiRNA-induced LKB1 knock down assessed as increase in AMPK phosphorylation; assay type: cell-based
BEAS-2B = assay: Activation of AMPK in human BEAS-2B cells harboring wild type LKB1; assay type: cell-based; details: filed as activator
C2C12 [8] = assay: Activation of AMPK in mouse C2C12 cells assessed as increase in AMPK phosphorylation in presence of CaMKKbeta inhibitor STO-609; assay type: cell-based; details: filed as activator
[9] = Metabolic stability in ICR/CD-1 mouse liver microsomes assessed as compound remaining preincubated for 5 mins followed by NADPH addition and measured up to 45 mins by LC/MS analysis; assay type: ADME, Microsome; details: time 50 min, read-out: Stabilty
Procedure, shortened: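 Compound was preincubated with mouse (ICR/CD-1) or human liver microsomes in potassium phosphate buffer at 37 °C for 5 min, then NADPH was added to start the reaction. Samples were quenched with acetonitrile containing tolbutamide internal standard at 0, 5, 15, 30 and 45 min. Parent compound measured by LC/MS; ketanserin served as control.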

Mus musculus [10] = assay: Hypoglycemic activity in 6 hrs fasted ig dosed normal lean C57BL/6 mouse assessed as improved glucose tolerance pretreated for 2 hrs followed by glucose challenge and measured up to 90 mins post glucose challenge starting from 120 mins prior to […] by IPGTT; assay type: functional, organism-based; details: dose 25-100 mg/kg, time 210.0 min
Procedure, shortened: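 C57BL/6 mice (male, 8-10 weeks, n=6 per group) fasted 6 h, then given compound or vehicle intragastrically. Two hours later, 20% glucose was injected i.p. at 2 g/kg. Tail-vein glucose read by glucometer at -120, 0, 20, 40, 60 and 90 min, and net AUC calculated. Doses were 25, 50 and 100 mg/kg.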

Mus musculus [11] = assay: Antihyperglycemic activity in db/db mouse assessed as improved insulin resistant at 100 mg/kg, ig administered once daily for 9 weeks by ITT; assay type: functional, organism-based
Procedure, shortened: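 db/db mice dosed from 5 weeks of age with 100 mg/kg/day in 0.5% methylcellulose vehicle, for 9 weeks. After a 6 h fast, insulin was injected i.p. at 1.5 mU/g body weight and tail-vein blood glucose followed. Data given as mean ± SEM and compared by two-way ANOVA.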

Mus musculus [12] = organism: Mus musculus; assay: Improvement in lipid homeostasis in db/db mouse assessed as effect on serum triglyceride level; assay type: functional, organism-based
[13] = Induction of cardiac hypertrophy in normal lean C57BL/6 mouse at 100 mg/kg, ig administered for 4 weeks; assay type: organism-based; details: in vivo, po, 672 h
Procedure, shortened: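 Male C57BL/6 mice, 9 weeks old, dosed intragastrically daily for 4 weeks. After saline perfusion, organ weights and tibia length were recorded. Heart pieces were fixed in 4% paraformaldehyde, embedded in paraffin and stained with periodic acid-Schiff to show glycogen.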

[14] = Induction of cardiac hypertrophy in db/db mouse at 100 mg/kg, ig administered for 10 weeks; assay type: organism-based; details: in vivo, po, 1680 h
[15] = Induction of cardiac hypertrophy in db/db mouse assessed as increase in cardiac glycogen accumulation at 100 mg/kg, ig administered for 10 weeks; assay type: organism-based; details: in vivo, po, 1680 h
Mus musculus [16] = assay: Activation of AMPK in normal lean C57BL/6 mouse assessed as increase in phosphorylated ACC level in skeletal muscle at 100 mg/kg, ig administered for 4 weeks by Western blot analysis; assay type: functional, organism-based; details: Skeletal muscle tissue
Procedure, shortened: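 Male C57BL/6 mice, 9 weeks old, dosed intragastrically once daily for 4 weeks alongside vehicle controls. Heart and skeletal muscle were homogenized in RIPA buffer with protease/phosphatase inhibitors and centrifuged at 10,600 g for 20 min. About 30 µg protein was blotted for p-AMPK and p-ACC and detected by ECL.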

H9c2 [17] = assay: Activation of AMPK in rat H9C2 cells assessed as increase in phosphorylation of AMPK at 1 to 20 uM incubated for 1 to 24 hrs by Western blot analysis; assay type: cell-based; details: dose 1-20 µM, time 1-24 hrs
Procedure, shortened: (§3)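 Rat cardiac H9C2 cells treated with a concentration range for 2 h or 4 h, or with 10 μM over a time course. Lysates blotted for phosphorylated and total AMPK and ACC, detected by ECL.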

H9c2 [18] = assay: Activation of AMPK in rat H9C2 cells assessed as increase in phosphorylation of ACC at 1 to 20 uM incubated for 1 to 24 hrs by Western blot analysis; assay type: cell-based; details: dose 1-20 µM, time 1-24 hrs; procedure, shortened: as §3

Q: With CC(C)(Oc1ccc(Cl)cc1)C(=O)Nc1ccc(OCc2ccc(C#N)cc2)cc1 as the compound, how does the Activity (C2C12 [1]) read?
A: Active

Q: And the Activity (C2C12 [2])?
A: Dose-dependent effect

Q: What about the Activity (HepG2 [3]) of the same compound?
A: Active

Q: And the Activity (HepG2 [4])?
A: Active

Q: And the Activity (Huh-7)?
A: Active

Q: What about the “inhibition (INH)” value [5] of the same compound?
A: Not Active

Q: What about the “inhibition (INH)” value [6] of the same compound?
A: Not Active

Q: What about the Activity (C2C12 [7]) of the same compound?
A: inactive

Q: What about the Activity (BEAS-2B) of the same compound?
A: Active

Q: And the Activity (C2C12 [8])?
A: Active

Q: And the remaining at 0.75 h [9]?
A: 39%

Q: And the Activity (Mus musculus [10])?
A: Dose-dependent effect

Q: And the Activity (Mus musculus [11])?
A: Active

Q: What about the Activity (Mus musculus [12]) of the same compound?
A: inactive

Q: And the Activity [13]?
A: Non-Toxic

Q: And the Activity [14]?
A: Non-Toxic

Q: And the Activity [15]?
A: Non-Toxic

Q: What about the Activity (Mus musculus [16]) of the same compound?
A: Active

Q: And the Activity (H9c2 [17])?
A: inactive

Q: What about the Activity (H9c2 [18]) of the same compound?
A: inactive
